Experimental data taken from ChEMBL document CHEMBL1156862, “Synthesis of C-glycoside analogues of beta-galactosamine-(1-->4)-3-O-methyl-D-chiro-inositol and assay as activator of protein phosphatases PDHP and PP2Calpha” (Bioorg Med Chem, 2010).
Active and inactive are the calls of the source. No cut-off for these calls is given here.

What was measured:
[1] = molecular target: T1, Protein phosphatase 1A (Mus musculus) (UniProt P49443); assay: Activation of mouse recombinant GST-tagged PP2Calpha assessed as phosphate release using para-Nitrophenyl phosphate substrate
T1 sequence (whole entry): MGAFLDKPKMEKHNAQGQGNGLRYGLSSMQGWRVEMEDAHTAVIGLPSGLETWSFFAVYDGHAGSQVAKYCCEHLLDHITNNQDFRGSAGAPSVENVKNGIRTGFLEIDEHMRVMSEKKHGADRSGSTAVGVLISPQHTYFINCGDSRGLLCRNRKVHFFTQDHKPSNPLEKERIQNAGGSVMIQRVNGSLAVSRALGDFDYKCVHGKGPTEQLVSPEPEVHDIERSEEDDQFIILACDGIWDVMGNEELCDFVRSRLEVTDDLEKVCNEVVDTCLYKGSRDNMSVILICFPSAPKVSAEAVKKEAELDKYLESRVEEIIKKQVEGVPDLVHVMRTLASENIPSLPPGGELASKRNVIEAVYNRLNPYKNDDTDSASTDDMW
Method in brief: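 Mouse wild-type GST-PP2Cα fusion (1 µg) at rt in 0.1 M Tris-HCl pH 8.0, 2 mM DTT, with varied MnCl₂ or compound. Substrate 5 mM p-nitrophenyl phosphate, 30 min. Stopped with 0.5% SDS, A410. Triplicates, mean ± SD versus concentration.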

[2] = molecular target: T1, Protein phosphatase 1A (Mus musculus); assay: Activation of mouse recombinant GST-tagged PP2Calpha assessed as phosphate release using octapeptide-phosphate substrate RRRRPp-TPA
Method in brief: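 Mouse wild-type GST-PP2Cα fusion (2 µg) at rt in 0.1 M Tris-HCl pH 8.0, 2 mM DTT, with varied MnCl₂ or compound. Phosphopeptide RRRRPpTPA at 5 µM final, 15 min. Stopped with malachite green, 15 min color, A650. No-enzyme blanks subtracted; triplicates, mean ± SD versus concentration.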

[3] = Activation of PDHP in absence of 5 mM Mn2+
Method in brief: (§1)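 Triplicate wells. PDHP and PDH incubated 37 °C 30 min. NaF stop, then pyruvate-ADP and NAD/cocarboxylase/CoA mix, 2 min rt. Activity read as absorbance change at 340 nm; data pooled from two experiments with separately synthesized samples.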

[4] = Activation of PDHP in presence of 5 mM Mn2+; method in brief: as §1

SMILES: CO[C@@H]1[C@@H](O)[C@@H](O)[C@H](O)[C@H](O)[C@H]1O[C@@H]1O[C@H](CO)[C@H](O)[C@H](O)[C@H]1N
- Activity [1]: inactive
- Activity [2]: Active
- Activity [3]: inactive
- Activity [4]: Active

SMILES: CO[C@@H]1[C@@H](O)[C@@H](O)[C@H](O)[C@H](O)[C@H]1C[C@@H]1O[C@H](CO)[C@H](O)[C@H](O)[C@H]1N
- Activity [1]: inactive
- Activity [2]: inactive
- Activity [3]: inactive
- Activity [4]: Active

SMILES: CO[C@@H]1[C@@H](O)[C@@H](O)[C@H](O)[C@H](O)[C@H]1C[C@@H]1O[C@H](CO)[C@H](O)[C@H](O)[C@H]1O
- Activity [1]: inactive
- Activity [2]: inactive
- Activity [3]: inactive
- Activity [4]: inactive
